From ChEMBL document CHEMBL1143308, “Spiro-piperidine azetidinones as potent TRPV1 antagonists” (Bioorg Med Chem Lett, 2009)
Values after ≈ are worked out from the molar mass of the structure shown. Active and inactive are the calls of the source. The rule behind the calls is not given here.

Assays:
[1] = Aqueous solubility of the compound; type: physicochemical; conditions: buffer
[2] = AUC (0 to 6 hrs) in rat at 10 mg/kg, po; type: ADME, organism-based; design: time < 6 hr, dose 10 mg/kg, route oral; conditions: plasma
Summary of the method: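 Rat pharmacokinetics: oral dosing at 10 mpk in 20% HPBCD vehicle; AUC taken over 0–6 h.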

[3] = target: T1, Transient receptor potential cation channel subfamily V member 1 (Homo sapiens, UniProt Q8NER1); experiment: Antagonist activity at TRPV1 expressed in HEK293 cells assessed as inhibition of capsaicin-induced activation by FLIPR assay; type: functional, cell-based
Summary of the method: (§1)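 FLIPR calcium-flux run at 37 °C in a HEK293 line stably transfected with TRPV1. Channel activated by capsaicin or by PMA, and the IC50 is taken against each agonist. Compounds dissolved in DMSO, with DMSO alone as the vehicle control.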

[4] = target: T1, Transient receptor potential cation channel subfamily V member 1; experiment: Antagonist activity at TRPV1 expressed in HEK293 cells assessed as inhibition of PMA-induced activation by FLIPR assay; type: functional, cell-based; summary of the method: as §1
[5] = target: T1, Transient receptor potential cation channel subfamily V member 1; experiment: Antagonist activity at TRPV1 expressed in HEK293 cells assessed as inhibition of capsaicin-induced activation at 10 uM by FLIPR assay; type: functional, cell-based; design: scale not given: the % may be the effect or the level left
Summary of the method: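 TRPV1 FLIPR run at 37 °C in stably transfected HEK293 cells, capsaicin-activated. Percent inhibition measured with test compound at a single concentration of 10 µM, from DMSO solution, with a DMSO vehicle control.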

[6] = Stability in pH 7.4 buffer after 24 hrs; type: physicochemical; conditions: pH 7.4, 24 h
Summary of the method: (§2)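 Compound held in pH 7.4 buffer spiked with 0.1 M NaSMe and methylamine to mimic plasma nucleophiles. Followed by LC–MS for up to 24 h, tracking loss of parent and appearance of the ring-opened amino acid.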

[7] = Oral bioavailability in rat at 10 mg/kg; type: ADME, organism-based; conditions: in vivo
[8] = Half life in iv dosed rat; type: ADME, organism-based; conditions: in vivo
Summary of the method: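 Rat dosed intravenously as an add-on to the oral PK study (10 mpk oral in 20% HPBCD); terminal half-life from the iv arm.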

[9] = Stability in pH 7.4 buffer assessed as formation of 1-(tert-butoxycarbonyl)-3-(phenyl(phenylamino)methyl)azetidine-3-carboxylic acid after 2 hrs; type: physicochemical; conditions: pH 7.4, 2 h; summary of the method: as §2

T1 sequence (Q8NER1 whole entry): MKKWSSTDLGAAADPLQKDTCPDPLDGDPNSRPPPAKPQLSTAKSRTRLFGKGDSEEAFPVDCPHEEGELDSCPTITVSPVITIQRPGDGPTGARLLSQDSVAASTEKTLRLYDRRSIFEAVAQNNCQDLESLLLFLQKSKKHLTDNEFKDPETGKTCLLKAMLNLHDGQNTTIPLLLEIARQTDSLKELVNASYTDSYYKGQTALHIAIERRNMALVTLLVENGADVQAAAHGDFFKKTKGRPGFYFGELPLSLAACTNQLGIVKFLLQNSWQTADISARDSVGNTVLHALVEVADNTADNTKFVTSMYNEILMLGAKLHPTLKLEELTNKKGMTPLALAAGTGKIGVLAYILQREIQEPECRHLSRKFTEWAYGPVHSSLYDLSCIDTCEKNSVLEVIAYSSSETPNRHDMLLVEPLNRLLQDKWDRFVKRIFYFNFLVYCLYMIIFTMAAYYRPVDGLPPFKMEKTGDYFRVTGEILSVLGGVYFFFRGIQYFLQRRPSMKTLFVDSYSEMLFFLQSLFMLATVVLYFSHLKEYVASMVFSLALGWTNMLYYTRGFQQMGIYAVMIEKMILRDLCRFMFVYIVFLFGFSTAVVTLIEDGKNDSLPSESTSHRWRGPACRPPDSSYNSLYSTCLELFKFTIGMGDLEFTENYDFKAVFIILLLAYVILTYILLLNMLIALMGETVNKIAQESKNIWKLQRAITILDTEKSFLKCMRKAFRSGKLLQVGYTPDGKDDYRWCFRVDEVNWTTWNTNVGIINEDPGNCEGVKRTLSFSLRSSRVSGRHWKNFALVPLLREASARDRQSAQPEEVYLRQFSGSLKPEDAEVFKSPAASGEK

Compound	AUC(0-t) at 6 h [2] [ng·h/mL]	IC50 [3] [nM]	IC50 [4] [nM]	also measured
CC(C)(C)c1ccc(NC(=O)N2CCC3(CC2)CN(c2ccccc2-c2ccccc2)C3=O)cc1	–	–	–	Activity [5]: 73%
CC(C)(C)OC(=O)N1CCC2(CC1)C(=O)N(c1ccccc1)C2c1ccccc1 (centres undefined)	–	–	–	Stability [6]: Stable
CC(C)(C)c1ccc(NC(=O)N2CCC3(CC2)C(=O)N(c2ccccc2)[C@@H]3c2ccccc2)cc1	–	–	–	Activity [5]: 8.5%
CC(C)c1ccc(NC(=O)N2CCC3(CC2)C(=O)N(c2ccccc2)[C@@H]3c2ccccc2)cc1	–	–	–	Activity [5]: inactive
CC(C)(C)[C@H]1CC[C@@H](NC(=O)N2CCC3(CC2)C(=O)N(c2ccccc2)[C@H]3c2ccccc2)CC1	–	528	232	–
CC(C)c1ccc(NC(=O)N2CCC3(CC2)C(=O)N(c2ccccc2)[C@H]3c2ccccc2)cc1	19	81	43	–
O=C(Nc1ccc(C(F)(F)F)cn1)N1CCC2(CC1)C(=O)N(c1ccccc1)C2c1ccccc1 (racemic)	–	205	318	–
O=C(Nc1ccc(C(F)(F)F)cc1)N1CCC2(CC1)C(=O)N(c1ccccn1)[C@@H]2c1ccccc1	–	–	–	Activity [5]: 83%
CC(C)c1ccc(NC(=O)N2CCC3(CC2)C(=O)N(c2ccccc2)C3c2ccccc2)cc1 (centres undefined)	44	101	113	–
CC(C)(C)[C@H]1CC[C@H](NC(=O)N2CCC3(CC2)C(=O)N(c2ccccc2)[C@H]3c2ccccc2)CC1	–	49	32	–
CC(C)(C)OC(=O)N1CC2(C1)C(=O)N(c1ccccc1)C2c1ccccc1 (centres undefined)	–	–	–	Stability [9]: Unstable

Further lines, with some results ahead:

AUC(0-t) at 6 h [2] [ng·h/mL]	IC50 [3] [nM]	IC50 [4] [nM]	Compound	also measured
49	9.4	12	CC(C)(C)c1ccc(NC(=O)N2CCC3(CC2)C(=O)N(c2ccccc2)[C@H]3c2ccccc2)cc1	solubility [1]: 0.094 µM (≈ 0.044 µg/mL)
–	80	59	CC(C)(C)c1ccc(NC(=O)N2CCC3(CC2)CN(c2ccccc2)C3=O)cc1	–
–	226	–	CC(C)(c1ccccc1)c1ccc(NC(=O)N2CCC3(CC2)C(=O)N(c2ccccc2)[C@H]3c2ccccc2)cc1	–
2500	13	8.5	O=C(Nc1ccc(C(F)(F)F)cc1)N1CCC2(CC1)C(=O)N(c1ccccn1)[C@H]2c1ccccc1	bioavailability [7]: 45%; solubility [1]: 0.3 µM (≈ 0.144 µg/mL); half-life [8]: 2.5 h
1660	85	103	O=C(Nc1ccc(C(F)(F)F)cc1)N1CCC2(CC1)C(=O)N(c1ccccc1)C2c1ccccc1 (racemic)	–
